Published values from different studies.
OR5K1: OR5K1 (Homo sapiens, UniProt Q8NHB7)
STAT3: Signal transducer and activator of transcription 3 (STAT3, Homo sapiens, UniProt P40763)
SIRT6: NAD-dependent protein deacylase sirtuin-6 (SIRT6, Homo sapiens, UniProt Q8N6T7)
CDK2: Cyclin-dependent kinase 2 (CDK2, Homo sapiens, UniProt P24941)
HTR6: 5-hydroxytryptamine receptor 6 (HTR6, Homo sapiens, UniProt P50406)
PKM: Pyruvate kinase PKM (PKM, Homo sapiens, UniProt P14618)
OR5K1 A2T/T15M/Y193C: OR5K1 (Homo sapiens, UniProt Q8NHB7, A2T/T15M/Y193C)
HTR7: 5-hydroxytryptamine receptor 7 (HTR7, Homo sapiens, UniProt P34969)

Cc1cnc(C)cn1 — EC50 (OR5K1; cAMP, agonist): > 1500 µM
C[C@H](NC(=O)CNC(=O)[C@@H]1CCCN1C(=O)[C@@H]1CCCN1C(=O)[C@H](C)NC(=O)[C@H](CCC(N)=O)NC(=O)CNC(=O)[C@@H]1CCCN1C(=O)[C@H](Cc1ccc(O)cc1)NC(=O)[C@H](C)NC(=O)CNC(=O)[C@@H]1CCCN1C(=O)[C@@H]1CCCN1C(=O)[C@H](C)NC(=O)[C@H](CCC(N)=O)NC(=O)CNC(=O)[C@@H]1CCCN1C(=O)[C@H](Cc1ccc(OP(=O)(O)O)cc1)NC(=O)[C@H](C)NC(=O)CN)C(=O)O — Kd (STAT3; binding, ITC; pH 7.5): ~40 µM
CC(C)(C)c1ccc(CONC(=O)c2ccc(C(N)=O)cc2)cc1 — IC50 (SIRT6; enzyme activity, inhibitor, fluorescence): 2.79 µM
COc1cnccn1 — EC50 (OR5K1; cAMP, agonist): > 1500 µM
CC(=O)N=S(=O)(O)c1ccc(N/C=C2\C(=O)Nc3ccc4ncsc4c32)cc1 — Kd (CDK2; binding): 0.526 µM
CC(=O)N[C@H](C(=O)N[C@@H](CC(N)=O)C(=O)N[C@@H](CCCCN)C(=O)N1CCC[C@H]1C(=O)N[C@@H](CC(C)C)C(=O)N1CCC[C@H]1C(=O)N1CCC[C@H]1C(=O)N[C@@H](CC(C)C)C(=O)N1CCC[C@H]1C(=O)N[C@H](C(=O)N[C@@H](C)C(N)=O)C(C)C)C(C)C — Kd (Tyrosine-protein kinase Fyn, SH3 (FYN, Homo sapiens, UniProt P06241); binding, ITC; pH 7): 23.9 µM
CC1=C(/C=C/C2=CCC[C@]3(C)[C@@H]([C@H](C)CCCC(C)(C)O)CC[C@@H]23)C[C@@H](O)CC1 — EC50 (Oxysterols receptor LXR-beta (NR1H2, Homo sapiens, UniProt P55055); coactivator recruitment, agonist, TR-FRET): 0.01 to 0.1 µM
Cc1nc2cc(OCCCCN3CCN(c4cccc(Cl)c4Cl)CC3)ccc2s1 — Ki (HTR6; cell-free assay, radioligand): 0.72 µM
Nc1nc2c(ncn2[C@@H]2O[C@H](COP(=O)(O)OP(=O)(O)O)[C@@H](OP(=O)(O)OP(=O)(O)O)[C@H]2O)c(=O)[nH]1 — Kd (icd (Escherichia coli, UniProt P08200); binding, ITC): 132 µM
NC(=O)c1ccc(C(=O)NOCc2ccc3nccnc3c2)cc1 — IC50 (SIRT6; enzyme activity, inhibitor, fluorescence): 65 µM
Cc1nccnc1C — EC50 (OR5K1; cAMP, agonist): > 1500 µM
Cc1cc2nc3c(=O)[nH]c(=O)nc-3n(C[C@H](O)[C@H](O)[C@H](O)COP(=O)(O)OP(=O)(O)OC[C@H]3O[C@@H](n4cnc5c(N)ncnc54)[C@H](O)[C@@H]3O)c2cc1C — Kd (Nucleolysin TIAR (Homo sapiens, UniProt Q01085); binding; lysate): 0.011 µM
NC(=O)c1ccc(C(=O)NOCc2cccc3ccccc23)cc1 — IC50 (SIRT6; enzyme activity, inhibitor, fluorescence): 2.89 µM
Cc1ccc(NS(=O)(=O)c2ccc3c(c2)CCC(=O)N3)cc1F — AC50 (PKM; enzyme activity, activator): 0.54 µM
NC(=O)c1ccc(C(=O)NOCc2ccc(-c3ccccc3)cc2)cc1 — IC50 (SIRT6; enzyme activity, inhibitor, fluorescence): 2.56 µM
CN(CC(=O)N(Cc1ccc2ccccc2c1)c1ccc(C(=O)O)c(O)c1)S(=O)(=O)c1c(F)c(F)c(F)c(F)c1F — Ki (STAT3; ligand displacement, FP): 32.5 µM
CCc1nccnc1OC — EC50 (OR5K1 A2T/T15M/Y193C; cAMP, agonist): 578 µM
CCc1nc2cc(OCCCCN3CCC(c4cccc(Cl)c4Cl)CC3)ccc2s1 — Ki (HTR6; cell-free assay, radioligand): 0.96 µM
O=C1c2ccccc2CCN1CCCCN1CCN(c2cccc(Cl)c2Cl)CC1 — Ki (HTR6; ligand displacement, radioligand): 0.544 µM
O=C1CCc2cc(S(=O)(=O)Nc3ccc4ncccc4c3)ccc2N1 — AC50 (PKM; enzyme activity, activator): > 20 µM
CN1CCC(=C2c3ccccc3C=Cc3ccccc32)CC1 — Ki (HTR7; ligand displacement, radioligand; cell membranes): 0.024 µM
NC(=O)c1ccc(C(=O)NOCc2ccc(Sc3ccccc3)c(C(F)(F)F)c2)cc1 — IC50 (SIRT6; enzyme activity, inhibitor, fluorescence): 1.63 µM
Cc1cnc(C)c(C)n1 — EC50 (OR5K1 A2T/T15M/Y193C; cAMP, agonist): 419 µM
c1cncc(-c2cccc(Nc3nccc(NC4CCCCC4)n3)c2)c1 — Kd (Serine/threonine-protein kinase D3 (PRKD3, Homo sapiens, UniProt O94806); binding, competition with immobilised ligand): 1.7 µM
Cc1ccc(NS(=O)(=O)c2cc3c(cc2NC(C)C)NC(=O)CC3)cc1C — AC50 (PKM; enzyme activity, activator): 0.57 µM
Cc1cc(C)c(S(=O)(=O)N(C)CC(=O)N(Cc2ccc3ccccc3c2)c2ccc(C(=O)O)c(O)c2)c(C)c1 — Ki (STAT3; ligand displacement, FP): 27.7 µM
O=C1CCc2cc(S(=O)(=O)Nc3ccc4c(c3)OCCO4)ccc2N1 — AC50 (PKM; enzyme activity, activator): 11.1 µM
Cc1cnc(-c2ccc(-c3ccc(NC(=O)Nc4c(F)cc(F)cc4F)cc3F)c3c2C(=O)NC3)[nH]1 — Kd (Vascular endothelial growth factor receptor 3 (FLT4, Homo sapiens, UniProt P35916); binding, competition with immobilised ligand): 0.016 µM
Cc1ccc(NS(=O)(=O)c2cc3c(cc2NC(C)CO)NC(=O)CC3)cc1C (stereo not drawn) — AC50 (PKM; enzyme activity, activator): 0.23 µM
NC(=O)c1ccc(C(=O)NOCc2ccccc2Br)cc1 — IC50 (SIRT6; enzyme activity, inhibitor, fluorescence): 9.55 µM
Cc1ccc(NS(=O)(=O)c2cc3c(cc2N[C@@H](C)CO)CCC(=O)N3)cc1Cl — AC50 (PKM; enzyme activity, activator): 6.1 µM
O=C(NOCc1ccc(C(F)(F)F)cc1)c1ccc(CO)cc1 — IC50 (SIRT6; enzyme activity, inhibitor, fluorescence): 6.68 µM
CC(C)[C@@H](CC[C@@H](C)[C@H]1CC[C@H]2[C@@H]3[C@H](O)C[C@H]4C[C@@H](NCCCNCCCCNCCCN)CC[C@]4(C)[C@H]3CC[C@]12C)OS(=O)(=O)O — Ki (Receptor-type tyrosine-protein phosphatase C (PTPRC, Homo sapiens, UniProt P08575); enzyme activity, inhibitor): 18 µM
NC(=O)c1ccc(C(=O)NOCc2cccc(Br)c2)cc1 — IC50 (SIRT6; enzyme activity, inhibitor, fluorescence): 5.24 µM
C[C@@H](CO)Nc1cc2c(cc1S(=O)(=O)Nc1ccc(F)c(Cl)c1)CCC(=O)N2 — AC50 (PKM; enzyme activity, activator): 0.13 µM
CN(C)CCC=C1c2ccccc2CCc2ccccc21 — Ki (HTR7; ligand displacement, radioligand; cell membranes): 0.096 µM
O=C(Nc1cc(C2CCCCC2)[nH]n1)c1ccc(Br)cc1 — Kd (CDK2; binding, ITC): > 100 µM
Cc1ccc(NS(=O)(=O)c2cc3c(cc2-c2ccccc2)NC(=O)CO3)cc1C — AC50 (PKM; enzyme activity, activator): > 20 µM
CN1CCN(C2=Nc3ccccc3Oc3ccc(Cl)cc32)CC1 — Ki (HTR7; ligand displacement, radioligand; cell membranes): 0.258 µM
